From ChEMBL document CHEMBL3526048, “In vitro metabolism of rivoglitazone, a novel peroxisome proliferator-activated receptor γ agonist, in rat, monkey, and human liver microsomes and freshly isolated hepatocytes” (Drug Metab Dispos, 2011)

Key:
[1] = biological target: Cytochrome P450 2C9 (Homo sapiens, UniProt P11712); test: (§1) Activity of human CYP2C9 expressed in microsomes isolated from baculovirus infected insect cell assessed as enzyme-mediated 2-amino-3-((1-carboxy-2-(4-((6-methoxy-1-methyl-1H-benzo[d]imidazol-2-yl)methoxy)phenyl)ethyl)disulfanyl)propanoic acid formation at 20 uM after 2 hrs by radio-HPLC/LC-MS/MS analysis; format: ADME
Cytochrome P450 2C9, sequence (P11712 whole entry): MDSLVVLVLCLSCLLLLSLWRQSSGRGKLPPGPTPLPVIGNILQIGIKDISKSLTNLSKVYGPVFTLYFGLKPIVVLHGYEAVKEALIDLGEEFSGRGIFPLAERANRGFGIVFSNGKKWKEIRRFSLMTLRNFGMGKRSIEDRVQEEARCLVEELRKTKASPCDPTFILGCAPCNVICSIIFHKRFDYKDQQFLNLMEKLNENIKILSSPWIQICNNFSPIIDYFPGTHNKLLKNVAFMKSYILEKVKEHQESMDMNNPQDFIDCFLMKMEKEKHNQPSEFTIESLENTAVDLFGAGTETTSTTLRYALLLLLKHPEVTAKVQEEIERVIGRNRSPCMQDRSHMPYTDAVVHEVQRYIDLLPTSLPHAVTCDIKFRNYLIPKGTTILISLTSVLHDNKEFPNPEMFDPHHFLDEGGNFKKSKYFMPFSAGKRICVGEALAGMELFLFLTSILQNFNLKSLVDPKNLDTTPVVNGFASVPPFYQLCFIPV
Summary of the method: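 Baculovirus-insect-cell microsomes expressing the human CYP (1 mg/ml protein) were incubated with [14C]rivoglitazone (20 μM) in 50 mM potassium phosphate (pH 7.4) or 100 mM Tris-HCl (pH 7.5) with an NADPH-generating system (2 mM NADP+, 20 mM glucose 6-phosphate, 2 units/ml G6PDH, 10 mM MgCl2) for 2 h at 37°C. Insect-cell control supersomes served as the control. Reactions were stopped with acetonitrile, and the concentrated supernatants were analysed by radio-HPLC, LC-MS and LC-MS/MS.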

[2] = biological target: Cytochrome P450 2D6 (Homo sapiens, UniProt P10635); test: Activity of human CYP2D6 expressed in microsomes isolated from baculovirus infected insect cell assessed as enzyme-mediated (2S,3S,4S,5R,6R)-6-((1-carboxy-2-(4-((6-methoxy-1-methyl-1H-benzo[d]imidazol-2-yl)methoxy)phenyl)ethylthio)carbonylamino)-3,4,5-trihydroxytetrahydro-2H-pyran-2-carboxylic acid formation at 20 uM after 2 hrs by radio-HPLC/LC-MS/MS analysis in presence of NADPH-generating system/SAM; format: ADME
Cytochrome P450 2D6, sequence (P10635 whole entry): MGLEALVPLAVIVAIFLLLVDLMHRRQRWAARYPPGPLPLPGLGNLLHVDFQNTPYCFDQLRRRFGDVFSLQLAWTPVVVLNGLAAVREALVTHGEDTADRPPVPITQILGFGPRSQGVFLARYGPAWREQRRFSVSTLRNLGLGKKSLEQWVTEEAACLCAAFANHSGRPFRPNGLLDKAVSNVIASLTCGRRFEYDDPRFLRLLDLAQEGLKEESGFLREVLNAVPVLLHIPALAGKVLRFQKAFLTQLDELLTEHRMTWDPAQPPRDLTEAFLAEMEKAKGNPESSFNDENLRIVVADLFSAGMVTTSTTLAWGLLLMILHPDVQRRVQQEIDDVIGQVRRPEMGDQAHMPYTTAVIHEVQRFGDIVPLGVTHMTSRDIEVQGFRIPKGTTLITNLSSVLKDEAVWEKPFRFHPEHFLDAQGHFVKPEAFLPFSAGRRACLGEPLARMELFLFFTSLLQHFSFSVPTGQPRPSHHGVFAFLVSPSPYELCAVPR

[3] = biological target: Cytochrome P450 2C19 (Homo sapiens, UniProt P33261); test: as §1, with “CYP2C19” for “CYP2C9”; format: ADME
Cytochrome P450 2C19, sequence (P33261 whole entry): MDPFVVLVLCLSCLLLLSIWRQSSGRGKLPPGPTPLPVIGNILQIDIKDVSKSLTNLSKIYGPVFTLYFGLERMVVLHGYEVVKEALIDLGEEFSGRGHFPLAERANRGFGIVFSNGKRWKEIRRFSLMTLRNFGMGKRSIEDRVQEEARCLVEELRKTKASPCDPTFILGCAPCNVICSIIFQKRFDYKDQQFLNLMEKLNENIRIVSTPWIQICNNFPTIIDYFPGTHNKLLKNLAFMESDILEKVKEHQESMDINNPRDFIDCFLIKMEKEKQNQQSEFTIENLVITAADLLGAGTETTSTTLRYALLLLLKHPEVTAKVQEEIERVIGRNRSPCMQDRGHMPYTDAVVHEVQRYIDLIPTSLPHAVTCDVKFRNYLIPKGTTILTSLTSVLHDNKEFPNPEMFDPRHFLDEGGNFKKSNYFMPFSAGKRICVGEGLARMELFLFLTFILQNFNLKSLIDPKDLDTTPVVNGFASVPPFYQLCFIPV
Summary of the method: (§2)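 Baculovirus/insect-cell microsomes expressing single human CYPs, 1 mg/ml protein, with 50 mM potassium phosphate (pH 7.4) or 100 mM Tris-HCl (pH 7.5). NADPH-generating system: 2 mM NADP⁺, 20 mM glucose 6-phosphate, 2 units/ml G6PDH, 10 mM MgCl₂. [¹⁴C]rivoglitazone at 20 μM, 2 h at 37°C with shaking. Control used insect-cell control supersomes. Stopped with acetonitrile; supernatant concentrated under nitrogen; metabolites analysed by radio-HPLC, LC-MS and LC-MS/MS.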

[4] = biological target: T1, Cytochrome P450 1A2 (Homo sapiens, UniProt P05177); test: (§3) Activity of human CYP1A2 expressed in microsomes isolated from baculovirus infected insect cell assessed as enzyme-mediated 3-(4-((6-methoxy-1-methyl-1H-benzo[d]imidazol-2-yl)methoxy)phenyl)-2-(methylthio)propanamide formation at 20 uM after 2 hrs by radio-HPLC/LC-MS/MS analysis in presence of NADPH-generating system/SAM; format: ADME
T1 sequence (P05177 whole entry): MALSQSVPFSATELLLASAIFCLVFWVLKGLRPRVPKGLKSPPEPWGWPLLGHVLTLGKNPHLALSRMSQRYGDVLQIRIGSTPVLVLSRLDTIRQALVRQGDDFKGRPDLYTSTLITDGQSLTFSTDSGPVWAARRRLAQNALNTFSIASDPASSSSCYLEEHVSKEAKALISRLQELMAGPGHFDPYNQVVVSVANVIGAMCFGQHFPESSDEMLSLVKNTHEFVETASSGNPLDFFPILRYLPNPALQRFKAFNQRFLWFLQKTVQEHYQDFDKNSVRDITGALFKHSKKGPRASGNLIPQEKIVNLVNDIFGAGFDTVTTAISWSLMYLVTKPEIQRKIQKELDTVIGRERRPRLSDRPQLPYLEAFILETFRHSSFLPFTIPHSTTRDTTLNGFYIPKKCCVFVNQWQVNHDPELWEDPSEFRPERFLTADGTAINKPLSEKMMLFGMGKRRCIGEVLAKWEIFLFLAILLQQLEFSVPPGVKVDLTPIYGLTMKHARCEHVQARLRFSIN

[5] = Drug metabolism in cynomolgus monkey liver microsomes assessed as formation of 3-(4-((6-methoxy-1-methyl-1H-benzo[d]imidazol-2-yl)methoxy)phenyl)-2-(methylsulfonyl)propanamide at 20 uM after 2 hrs by radio-HPLC/LC-MS/MS analysis in presence of NADPH-generating system/SAM; format: ADME, Macaca fascicularis
[6] = biological target: Cytochrome P450 3A5 (Homo sapiens, UniProt P20815); test: as §3, with “CYP3A5” for “CYP1A2”; format: ADME
Cytochrome P450 3A5, sequence (P20815 whole entry): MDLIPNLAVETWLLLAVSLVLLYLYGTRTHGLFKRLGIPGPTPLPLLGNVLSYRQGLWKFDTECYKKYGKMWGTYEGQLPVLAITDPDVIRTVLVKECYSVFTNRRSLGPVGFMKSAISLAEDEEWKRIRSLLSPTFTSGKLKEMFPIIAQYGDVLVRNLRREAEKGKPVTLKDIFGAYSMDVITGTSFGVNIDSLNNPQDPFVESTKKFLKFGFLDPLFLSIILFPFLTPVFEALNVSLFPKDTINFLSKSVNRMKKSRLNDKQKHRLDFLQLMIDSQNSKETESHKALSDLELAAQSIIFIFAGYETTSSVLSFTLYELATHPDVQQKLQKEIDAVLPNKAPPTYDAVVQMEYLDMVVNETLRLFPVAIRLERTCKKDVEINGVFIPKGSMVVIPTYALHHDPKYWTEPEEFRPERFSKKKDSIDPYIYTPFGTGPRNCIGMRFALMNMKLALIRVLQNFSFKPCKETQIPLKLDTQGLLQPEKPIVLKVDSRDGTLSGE
Summary of the method: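 cDNA-expressed human CYP3A5 in baculovirus-insect-cell microsomes (1 mg/ml protein) was incubated with [¹⁴C]rivoglitazone (20 μM) in 50 mM potassium phosphate (pH 7.4) or 100 mM Tris-HCl (pH 7.5). NADPH-generating system: 2 mM NADP⁺, 20 mM glucose 6-phosphate, 2 units/ml G6PDH, 10 mM MgCl₂. Incubation ran 2 h at 37°C with shaking; insect-cell control supersomes served as control. Acetonitrile stop, supernatant concentrated, then radio-HPLC, LC-MS and LC-MS/MS.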

[7] = biological target: T1, Cytochrome P450 1A2; test: Activity of human CYP1A2 expressed in microsomes isolated from baculovirus infected insect cell assessed as enzyme-mediated 5-hydroxy-5-(4-((6-methoxy-1-methyl-1H-benzo[d]imidazol-2-yl)methoxy)benzyl)thiazolidine-2,4-dione formation at 20 uM after 2 hrs by radio-HPLC/LC-MS/MS analysis in presence of NADPH-generating system and NADPH-generating system/SAM; format: ADME; summary of the method: as §2
[8] = biological target: T2, UDP-glucuronosyltransferase 1A4 (Homo sapiens, UniProt P22310); test: Activity of human UGT1A4 expressed in microsomes isolated from baculovirus infected insect cell assessed as enzyme-mediated (2S,3S,4S,5R,6R)-3,4,5-trihydroxy-6-(5-(4-((6-methoxy-1-methyl-1H-benzo[d]imidazol-2-yl)methoxy)benzyl)-2,4-dioxothiazolidin-3-yl)tetrahydro-2H-pyran-2-carboxylic acid formation at 20 uM after 4 hrs by radio-HPLC/LC-MS/MS analysis in presence of UDPGA; format: ADME
T2 sequence (P22310 whole entry): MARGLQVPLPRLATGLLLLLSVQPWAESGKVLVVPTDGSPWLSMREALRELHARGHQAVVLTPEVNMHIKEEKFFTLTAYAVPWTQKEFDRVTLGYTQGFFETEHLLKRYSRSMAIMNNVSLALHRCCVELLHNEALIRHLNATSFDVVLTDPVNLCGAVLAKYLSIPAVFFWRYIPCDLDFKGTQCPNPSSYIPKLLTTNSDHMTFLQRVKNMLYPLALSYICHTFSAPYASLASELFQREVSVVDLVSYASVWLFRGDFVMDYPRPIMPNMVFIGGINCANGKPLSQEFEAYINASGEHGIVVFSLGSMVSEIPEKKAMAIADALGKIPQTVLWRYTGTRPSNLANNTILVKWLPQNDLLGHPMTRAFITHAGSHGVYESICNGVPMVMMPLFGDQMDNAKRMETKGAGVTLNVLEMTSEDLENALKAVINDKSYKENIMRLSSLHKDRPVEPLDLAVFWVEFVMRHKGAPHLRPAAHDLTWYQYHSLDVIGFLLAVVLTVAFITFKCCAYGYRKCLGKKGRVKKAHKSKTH

Drug metabolism [1]: metabolite_not_detected
Drug metabolism [2]: metabolite_not_detected
Drug metabolism [3]: metabolite_not_detected
Drug metabolism [4]: metabolite_not_detected
Drug metabolism [5]: metabolite_detected
Drug metabolism [6]: metabolite_not_detected
Drug metabolism [7]: metabolite_detected
Drug metabolism [8]: metabolite_not_detected
Structure (SMILES): COc1ccc2nc(COc3ccc(C[14CH]4SC(=O)NC4=O)cc3)n(C)c2c1.Cl (racemic)
